Published values gathered from unrelated publications.
≈ marks a conversion by molar mass, not a printed value.

| Structure (SMILES) | assay | system | conditions | endpoint | result |
| --- | --- | --- | --- | --- | --- |
| Fc1ccccc1Nc1nc(-c2ccncc2)nc2c1CNCC2 | – | PBS | 24 h, pH 7.4 | thermodynamic solubility | 596 µM |
| N#Cc1ccc(C[C@H](NC(=O)Nc2ccc(F)cc2)C(=O)N2CCc3ccccc32)cc1 | – | aqueous buffer | 2 h, pH 7.4, 37 °C | kinetic solubility | 10.5 µM (≈ 4.5 µg/mL) |
| CCN(CC)CCNC(=O)c1cc(S(C)(=O)=O)cnc1OC | – | PBS | 2 h, pH 7.4, 25 °C | kinetic solubility | 393 µM (≈ 129 µg/mL) |
| Clc1ccc(Nc2ncnc3ccc(-c4cccc(N5CCOCC5)c4)cc23)cc1 | – | aqueous buffer | pH 7.4, 25 °C | thermodynamic solubility | < 0.4 µM |
| CC[C@H](C)[C@H](NC(=O)[C@H](C)NC(=O)CNC(=O)[C@H](Cc1ccccc1)NC(=O)[C@H](CC(N)=O)NC(=O)[C@H](CC(N)=O)NC(=O)[C@H](CO)NC(=O)[C@H](CO)NC(=O)[C@H](Cc1c[nH]cn1)NC(=O)[C@@H](NC(=O)[C@H](CC(C)C)NC(=O)[C@H](Cc1ccccc1)NC(=O)[C@H](CC(N)=O)NC(=O)[C@H](C)NC(=O)[C@H](CC(C)C)NC(=O)[C@H](CCCNC(=N)N)NC(=O)[C@H](CCC(N)=O)NC(=O)[C@@H](NC(=O)[C@H](C)NC(=O)[C@@H]1CSSC[C@H](NC(=O)[C@@H](N)CCCCN)C(=O)N[C@@H](CC(N)=O)C(=O)N[C@@H]([C@@H](C)O)C(=O)N[C@@H](C)C(=O)N[C@@H]([C@@H](C)O)C(=O)N1)[C@@H](C)O)C(C)C)C(=O)N[C@@H](CC(C)C)C(=O)N[C@@H](CO)C(=O)N[C@@H](CO)C(=O)N[C@H](C(=O)N[C@@H](CC(N)=O)C(=O)N[C@H](C(=O)NCC(=O)N[C@@H](CO)C(=O)N[C@@H](CC(N)=O)C(=O)N[C@H](C(=O)N[C@@H](Cc1ccc(O)cc1)C(N)=O)[C@@H](C)O)C(C)C)[C@@H](C)O | – | PBS | 1 h, pH 7.4 | thermodynamic solubility | 37 µg/mL |
| N#Cc1ccc(C[C@H](Nc2c(Nc3ccc(F)cc3)c(=O)c2=O)C(=O)N2CCc3ccccc32)cc1 | – | aqueous buffer | 2 h, pH 7.4, 37 °C | kinetic solubility | 11.8 µM (≈ 5.67 µg/mL) |
| CN1CCN(c2cccc(-c3ccc4ncnc(Nc5ccc(Cl)c(Cl)c5)c4c3)c2)CC1 | – | aqueous buffer | pH 7.4, 25 °C | thermodynamic solubility | < 1.7 µM |
| CCCCCCCCCCCCCCCC(=O)NCCOC(=O)C[C@@H](CN)CC(C)C | – | aqueous buffer | 12 h, pH 6.8, 37 °C | thermodynamic solubility | 3780 µg/mL |
| CNS(=O)(=O)c1ccc(Nc2ncc(C(F)(F)F)c([C@H]3CC[C@@](C)(O)CC3)n2)c(C)c1 | – | FaSSIF | 2 h | solubility | 128 µM |
| Cc1ccccc1CN1C(=O)C2=C(CCN(Cc3ccccc3)C2)N2CCN=C12 | shake flask | aqueous buffer | pH 4.5 | solubility | 98600 µg/mL |
| N#Cc1ccc(C[C@H](Nc2nnc(-c3ccc(F)cc3)o2)C(=O)N2CCc3ccccc32)cc1 | – | aqueous buffer | 2 h, pH 7.4, 37 °C | kinetic solubility | 4.8 µM (≈ 2.18 µg/mL) |
| Cc1nccn1CC1CCc2c(c3ccccc3n2C)C1=O (stereo not shown) | – | PBS | 2 h, pH 7.4, 25 °C | kinetic solubility | 110 µM (≈ 32.3 µg/mL) |
| CCCCCCCCCCCCCCCC(=O)NCCO | – | aqueous buffer | 12 h, pH 6.8, 37 °C | thermodynamic solubility | < 16 µg/mL |
| FC(F)(F)c1cc(Nc2ncnc3ccc(-c4cccc(N5CCOCC5)c4)cc23)ccc1Cl | – | aqueous buffer | pH 7.4, 25 °C | thermodynamic solubility | < 0.7 µM |
| O=C(Nc1ccc(OC(F)(F)F)cc1)N[C@H]1CC[C@H](Oc2ccc(C(=O)O)cc2)CC1 | – | simulated gastric fluid | 15 min, pH 1, 37 °C, acidic | solubility | 0.0023 µg/mL |
| N#Cc1ccc(C[C@H](Nc2nnc(-c3ccc(F)cc3)s2)C(=O)N2CCc3ccccc32)cc1 | – | aqueous buffer | 2 h, pH 7.4, 37 °C | kinetic solubility | 4.5 µM (≈ 2.11 µg/mL) |
